Screens deposited in PubChem BioAssay by Broad Institute.
SR-BI DiI inh: mouse SR-BI HDL lipid transfer inhibition. Q61009. ldlA[mSR-BI] CHO cells, DiI-HDL uptake fluorescence, 3 h. inhibition, % at 12.5 µM. 320,000 tested, 0.96% active;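 active = mean replicate inhibition of at least 70% and a set share of replicates each scoring 70 or more; inconclusive = meets just one of the two criteria; inactive = fails both criteria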;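 note: 0% = median of neutral control wells and 100% = median of positive control wells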
Target sequence (Q61009 whole entry, looked up): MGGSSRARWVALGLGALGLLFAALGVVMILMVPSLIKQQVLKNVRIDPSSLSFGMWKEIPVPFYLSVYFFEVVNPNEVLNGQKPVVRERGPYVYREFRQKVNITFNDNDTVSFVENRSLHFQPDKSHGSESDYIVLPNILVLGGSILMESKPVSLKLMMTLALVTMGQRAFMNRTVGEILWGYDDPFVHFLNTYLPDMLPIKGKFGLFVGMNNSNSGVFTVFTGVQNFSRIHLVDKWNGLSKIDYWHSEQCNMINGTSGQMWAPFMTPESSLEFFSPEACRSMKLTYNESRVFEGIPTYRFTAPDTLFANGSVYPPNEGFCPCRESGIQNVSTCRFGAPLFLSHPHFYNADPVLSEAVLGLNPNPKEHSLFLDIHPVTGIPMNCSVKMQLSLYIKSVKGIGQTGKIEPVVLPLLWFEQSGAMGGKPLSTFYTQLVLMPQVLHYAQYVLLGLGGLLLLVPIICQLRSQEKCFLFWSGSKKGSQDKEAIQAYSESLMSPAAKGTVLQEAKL
PglD DTNB: PglD (C. jejuni) enzyme inhibition; inhibition, % at 12.5 µM; 360,000 tested, 0.098% active; purified PglD enzyme, DTNB colorimetric CoA detection; in the data active = inhibition above about 16%, passing the limit was not always enough; inconclusive = no clear call, values can overlap the other calls
SR-BI uptake up: activators of SR-BI mediated HDL lipid uptake | 320,000 tested, 0.096% active | AID 504775 | CHO ldlA[mSR-BI] cells, DiI-HDL uptake fluorescence, 3 h; 100 = double the neutral-control signal | activation, % at 12.5 µM;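 active = mean replicate activation of at least 60% and every replicate at or above 60%; inconclusive = mean or all-replicate condition met, but not both; inactive = mean below 60% and not all replicates reaching 60%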;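 note: 0% = median plate neutral-control signal and 100% = twice that signal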
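Assay system: LDL receptor-deficient CHO ldlA cells overexpressing murine SR-BI / Medium: BSA-supplemented, HEPES-buffered Ham's F12, pH 7.4 / Probe or stimulus: DiI-labelled HDL at 10 µg/mL final / Timing: compound with DiI-HDL co-incubation, 3 h at 37 °C / Technique: bottom-read cell fluorescence after medium removal, ex 550/em 595 nm / Measure: HDL uptake via cellular fluorescence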
Env fusion inh: HIV envelope-mediated fusion inhibition. AID 651610. HeLa-JRFL Env/CEM21 cell fusion, luciferase. inhibition, % at 12.3 µM. 360,000 tested, 1.1% active;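 active = mean replicate inhibition score of at least 50 and every replicate individually at or above 50; inconclusive = only one of the two criteria met; inactive = mean below 50 and not all replicates reaching 50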;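 note: 0% = plate neutral controls and 100% = maraviroc near 300 nM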
Rtt109 Vps75: inhibitors of Candida albicans Rtt109/Vps75 histone acetyltransferase; Q5AAJ8; purified Rtt109/Vps75, ThioGlo CoA-SH fluorescence, 4 h; inhibition, % at 34.9 µM; 330,000 tested, 0.16% active;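 active = inhibition of at least 50% in every replicate; inconclusive = best replicate reaches 50% inhibition but some replicates fall short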
Glyco luc inh: blocks N-linked glycosylation in D54 reporter cells. D54 ERlucT glycosylation luciferase reporter, 24 h; percent of 100 nM tunicamycin response. reporter increase, % at 12.5 µM. 360,000 tested, 0.23% active. AID 588692;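 active = mean luciferase reporter signal, scaled so untreated is 0 and the glycosylation-blocking control 100, at or above a set limit in every replicate; inconclusive = mean reaches the limit but not every replicate does; inactive = mean below the limit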;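 note: luciferase carries N-glycosylation sites so blocking glycosylation raises the light; 0% = median of neutral control wells and 100% = median of 100 nM tunicamycin wells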
Numbers without * were called inactive; i = inactive; ? = inconclusive; . = no result shown; [ ] = remark or other dose. The list is not random: actives were taken first. Their share in the collection is about 1.9%.

SMILES	SR-BI DiI inh	PglD DTNB	SR-BI uptake up	Env fusion inh	Rtt109 Vps75	Glyco luc inh
NC(=O)c1cn(C2OC(CO)C(O)C2O)c2ncnc(N)c12 (configuration not stated)	-10	-7	10	89*	-2	-19
COC(=O)C1=C(c2ccc(F)cc2OCc2ccccc2)C[C@@H]2CC[C@H]1N2C(=O)NC1Cc2ccccc2C1	28	-2	-28	57*	4	-8
CC(=O)OC1CC2OC3C=C(C)CCC3(C)C1(C)C21CO1 (configuration not stated)	.	-1	.	.	.	-22
CN(C)C1C(=O)C(C(N)=O)=C(O)C2(O)C(=O)C3=C(O)c4c(O)cccc4C(C)(O)C3C(O)C12 (configuration not stated)	-6	-4	6	63*	3	0
Cc1ccc2c(C)c3ccc4ccccc4c3c[n+]2c1	-5	.	5	2	-4	37*
CC1=CC2OC3CC4OC(=O)C=CC=CC(C(C)O)OCC(O)C5(C)OC5C(=O)OCC2(CC1O)C4(C)C31CO1 (configuration not stated)	5	.	-5	73*	5	-17
N#Cc1c(Br)n(C2OC(CO)C(O)C2O)c2ncnc(N)c12 (configuration not stated)	13	.	-13	-1	0	-7
C[C@]12CC[C@H]3[C@@H](CCC4=CC(=O)CC[C@@H]43)[C@@H]1CC[C@@H]2O	-2	-2	2	.	-13	-4
O=C(Cc1cccnc1)N1CCCCN2[C@@H](CO)[C@@H](c3ccc(C#CC4CC4)cc3)[C@@H]2C1	.	4	.	.	.	.
CC(O)(CS(=O)(=O)c1ccccc1)C(=O)Nc1cccc(C(F)(F)F)c1 (configuration not stated)	-18	-2	18	44	5	0
CCC(C)(C)n1nnnc1C(c1cccs1)N1CC=C(c2ccc(F)cc2)CC1 (configuration not stated)	20	6	-20	96*	7	-5
Cc1ccc(N2C(=O)NC(=O)/C(=C\C=C\c3ccco3)C2=O)cc1C	-20	-7	20	.	-3	47*
CCNC(=O)[C@H]1O[C@@H](n2cnc3c(N)ncnc32)[C@H](O)[C@@H]1O	2	-5	2	-2	0	3
O=C(O)[C@@H]1[C@@H](CO)[C@@H]2Cn3c(cccc3=O)[C@H]1N2C(=O)c1ccccc1	.	0	.	.	.	.
CC(C)(C)c1ccc(O)c(N=Cc2c(O)ccc3ccccc23)c1	113*	-3	-113	24	-1	6
O=C1NC(=O)N(c2ccccc2)C(=O)/C1=C/C=C/c1ccco1	.	-4	.	-75	-2	29*
CC(=O)O[C@H]1C[C@@H]2OC3C=C(C)CCC3(C)[C@@]1(C)[C@@]21CO1 (some centres not stated)	-7	.	7	72*	8	-18
O=C1NC(=O)N(Cc2ccco2)C(=O)/C1=C/C=C/c1ccco1	.	.	.	-466	-2	36*
CNc1ccc2nc3ccccc3[n+](C)c2c1	3	1	-3	-6	1	-16
COCCNC(=O)N1[C@H]2CC[C@@H]1C(C(=O)OC)=C(c1ccc(-c3ccccc3)c(F)c1)C2	-13	-2	13	57*	0	-5
O=C(Cc1cccnc1)N1CCCCN2[C@H](CO)[C@@H](c3ccc(C#CC4CC4)cc3)[C@H]2C1	.	6	.	.	.	.
COC(=O)[C@@H]1[C@@H](CO)[C@@H]2Cn3c(ccc(-c4cccc(OC)c4)c3=O)[C@H]1N2C(=O)c1cnccn1	.	-2	.	.	.	.
CCCC/C(C)=C/[C@@H](NP(=O)(c1ccccc1)c1ccccc1)c1ccccc1	-14	-3	14	84*	1	-7
Cc1cccc(N2C(=O)NC(=O)/C(=C\C=C\c3ccco3)C2=O)c1	.	.	.	i	1	42*
CN1C(=O)/C(=C/C=C/c2ccco2)C(=O)NC1=S	.	.	.	-38	.	0
SMILES	SR-BI DiI inh	PglD DTNB	SR-BI uptake up	Env fusion inh	Rtt109 Vps75	Glyco luc inh
O=C(Cc1ccccn1)N1CCCCN2[C@H](CO)[C@@H](c3ccc(C#Cc4ccccc4)cc3)[C@@H]2C1	.	2	.	.	.	.
Cc1ccc(N2C(=O)NC(=O)/C(=C\C=C\c3ccco3)C2=O)cc1	.	-6	.	-245	1	42*
CC1Oc2cc3c(-c4c(O)cc(O)c5c(O)c6c(cc45)OC(C)C(C)C6=O)c(O)cc(O)c3c(O)c2C(=O)C1C (configuration not stated)	80*	-8	-80	.	1	-12
CN(C)c1ccc(/C=C/C=C2/C(=O)NC(=O)N(c3ccccc3)C2=O)cc1	-2	.	2	-210	11	1
COC(=O)[C@@H]1[C@@H](CO)[C@@H]2Cn3c(ccc(-c4ccccc4F)c3=O)[C@H]1N2Cc1ccncc1	.	0	.	.	.	.
NC(=O)c1c(Br)n(C2OC(CO)C(O)C2O)c2ncnc(N)c12 (configuration not stated)	-4	.	4	71*	-2	-13
CC1CCOC(=O)C=CC=CC(=O)OC2CC3OC4C5OC5(C)C(O)CC4(COC(=O)C1O)C2(C)C31CO1 (configuration not stated)	7	.	-7	59*	3	-18
N#Cc1cn(C2OC(CO)C(O)C2O)c2ncnc(N)c12 (configuration not stated)	-185	.	?	85*	-1	-12
C[C@]12CCC3=C4CCC(=O)C=C4CC[C@H]3C1CC[C@@H]2O (some centres not stated)	2	-10	-2	56*	2	0
COC(=O)[C@H]1[C@H](CO)[C@H]2Cn3c(ccc(-c4ccccc4)c3=O)[C@@H]1N2CC1CCCCC1	.	1	.	.	.	.
COC(=O)[C@@H]1[C@@H](CO)[C@@H]2Cn3c(ccc(-c4cccc(OC)c4)c3=O)[C@H]1N2CC1CC1	.	1	.	.	.	.
O=C1NC(=O)N(Cc2ccccc2)C(=O)/C1=C\C=C\c1ccco1	8	0	-8	-340	-6	?
O=C(O)[C@H]1[C@H](CO)[C@H]2Cn3c(ccc(-c4ccc(F)cc4)c3=O)[C@@H]1N2CC1CCCCC1	.	2	.	-4[16.7 µM]	.	.
C[n+]1c2ccccc2nc2ccc(NCCO)cc21	-22	4	22	57*	2	4
Cc1ccc(S(=O)(=O)CC(C)(O)C(=O)Nc2cccc(C(F)(F)F)c2)cc1 (configuration not stated)	3	3	-3	68*	5	1
CC(O)C1C=CC=CC(=O)OC2CC3OC4C5OC5(C)C(O)CC4(COC(=O)C(O)C(C)CCO1)C2(C)C31CO1 (configuration not stated)	-27	.	27	70*	5	-18
COc1ccc(C#Cc2ccc([C@H]3[C@H](CO)N4CCCCN(C(=O)Cc5ccncc5)C[C@@H]34)cc2)cc1	.	0	.	.	.	.
